# Assay results published in ChEMBL document CHEMBL3046353, “Synthesis and fungicidal activity of some 5-membered heterocyclic derivatives containing benzimidazoles” (1993).
# Activity calls are given as the source filed them. The calls are words filed in the database; no cut-off is given here.
# Legend:
# [1] = test system: Sagittaria latifolia; assay: Herbicidal activity against Sagittaria latifolia (broadleaf arrowhead) under paddy conditions; format: functional, organism-based
# [2] = test system: Sagittaria latifolia; assay: Pre-emergence herbicidal activity against Sagittaria latifolia (broadleaf arrowhead); format: functional, organism-based
# [3] = test system: Sagittaria latifolia; assay: Post-emergence herbicidal activity against Sagittaria latifolia (broadleaf arrowhead); format: functional, organism-based
# [4] = test system: Schoenoplectus acutus; assay: Herbicidal activity against Schoenoplectus acutus (hardstem bulrush) under paddy conditions; format: functional, organism-based
# [5] = test system: Schoenoplectus acutus; assay: Post-emergence herbicidal activity against Schoenoplectus acutus (hardstem bulrush); format: functional, organism-based
# [6] = test system: Schoenoplectus acutus; assay: Pre-emergence herbicidal activity against Schoenoplectus acutus (hardstem bulrush); format: functional, organism-based
# [7] = test system: Echinochloa crus-galli; assay: Herbicidal activity against Echinochloa crus-galli (barnyard grass) under paddy conditions; format: functional, organism-based
# [8] = test system: Echinochloa crus-galli; assay: Post-emergence herbicidal activity against Echinochloa crus-galli (barnyard grass); format: functional, organism-based
# [9] = test system: Oryza sativa; assay: Herbicidal activity against Oryza sativa (rice) under paddy conditions; format: functional, organism-based
# [10] = test system: Echinochloa crus-galli; assay: Pre-emergence herbicidal activity against Echinochloa crus-galli (barnyard grass); format: functional, organism-based
# [11] = test system: Oryza sativa; assay: Pre-emergence herbicidal activity against Oryza sativa (rice); format: functional, organism-based
# [12] = test system: Abutilon theophrasti; assay: Post-emergence herbicidal activity against Abutilon theophrasti (velvetleaf); format: functional, organism-based
# [13] = test system: Oryza sativa; assay: Post-emergence herbicidal activity against Oryza sativa (rice); format: functional, organism-based
# [14] = test system: Abutilon theophrasti; assay: Pre-emergence herbicidal activity against Abutilon theophrasti (velvetleaf); format: functional, organism-based
# [15] = test system: Convolvulaceae; assay: Herbicidal activity against Convolvulaceae (morning glory family) under paddy conditions; format: functional, organism-based
# [16] = test system: Convolvulaceae; assay: Post-emergence herbicidal activity against Convolvulaceae (morning glory family); format: functional, organism-based
# [17] = test system: Avena sativa; assay: Herbicidal activity against Avena sativa under paddy conditions; format: functional, organism-based
# [18] = test system: Convolvulaceae; assay: Pre-emergence herbicidal activity against Convolvulaceae (morning glory family); format: functional, organism-based
# [19] = test system: Avena sativa; assay: Pre-emergence herbicidal activity against Avena sativa; format: functional, organism-based
# [20] = test system: Avena sativa; assay: Post-emergence herbicidal activity against Avena sativa; format: functional, organism-based
# [21] = test system: Spodoptera litura; assay: Insecticidal activity against Spodoptera litura; format: functional, organism-based
# [22] = test system: Tetranychus cinnabarinus; assay: Insecticidal activity against Tetranychus cinnabarinus (carmine spider mite); format: functional, organism-based
# [23] = test system: Culex pipiens pallens; assay: Insecticidal activity against Culex pipiens pallens (mosquito) at 3 to 5 ppm; format: functional, organism-based
# [24] = test system: Musca domestica; assay: Insecticidal activity against Musca domestica (house fly); format: functional, organism-based
# [25] = test system: Rhizoctonia solani; assay: Fungicidal activity against Rhizoctonia solani at 500 ppm after 7 days by poisoned food technique; format: functional; details: 168 h, read-out: GI
# In short: (§1)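 Cultures kept on potato dextrose agar. Each compound, dissolved in acetone, was added to potato dextrose agar at a final 500 ppm (w/v) (poisoned food technique). A disc cut from the periphery of a seven-day-old culture was inoculated onto each set. Control sets held potato dextrose agar only. The read-out is percentage inhibition of fungal growth relative to control.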
# [26] = test system: Helminthosporium; assay: Fungicidal activity against Helminthosporium oryzae at 500 ppm after 7 days by poisoned food technique; format: functional; details: 168 h, read-out: GI; in short: as §1
Structure (SMILES),Activity [1],Activity [2],Activity [3],Activity [4],Activity [5],Activity [6],Activity [7],Activity [8],Activity [9],Activity [10],Activity [11],Activity [12],Activity [13],Activity [14],Activity [15],Activity [16],Activity [17],Activity [18],Activity [19],Activity [20],further results
Clc1cccc(-c2nnc(SCc3nc4ccccc4[nH]3)o2)c1,inactive,inactive,inactive,inactive,inactive,inactive,inactive,inactive,inactive,inactive,inactive,inactive,inactive,inactive,inactive,inactive,inactive,inactive,inactive,inactive,Activity [21]: inactive; Activity [22]: inactive; Activity [23]: Active; Activity [24]: inactive; inhibition of growth at 500 ppm [25]: 69.4%; inhibition of growth at 500 ppm [26]: 89.7%
Cc1ccc2[nH]c(CSc3nnc(-c4ccccc4)o3)nc2c1,inactive,inactive,inactive,inactive,inactive,inactive,inactive,inactive,inactive,inactive,inactive,inactive,inactive,inactive,inactive,inactive,inactive,inactive,inactive,inactive,Activity [21]: inactive; Activity [22]: inactive; Activity [23]: Active; Activity [24]: inactive; inhibition of growth at 500 ppm [25]: 61.3%; inhibition of growth at 500 ppm [26]: 65.3%
Clc1ccccc1-c1nnc(SCc2nc3ccccc3[nH]2)s1,inactive,inactive,inactive,inactive,inactive,inactive,inactive,inactive,inactive,inactive,inactive,inactive,inactive,inactive,inactive,inactive,inactive,inactive,inactive,inactive,Activity [21]: inactive; Activity [22]: inactive; Activity [23]: Active; Activity [24]: inactive; inhibition of growth at 500 ppm [25]: 49.8%; inhibition of growth at 500 ppm [26]: 68.2%
Cc1ccc2[nH]c(CSc3nnc(-c4cccc(Cl)c4)s3)nc2c1,inactive,inactive,inactive,inactive,inactive,inactive,inactive,inactive,inactive,inactive,inactive,inactive,inactive,inactive,inactive,inactive,inactive,inactive,inactive,inactive,Activity [21]: inactive; Activity [22]: inactive; Activity [23]: Active; Activity [24]: inactive; inhibition of growth at 500 ppm [25]: 60.4%; inhibition of growth at 500 ppm [26]: 81.2%
Clc1ccc(-c2nnc(SCc3nc4ccccc4[nH]3)s2)cc1,inactive,inactive,inactive,inactive,inactive,inactive,inactive,inactive,inactive,inactive,inactive,inactive,inactive,inactive,inactive,inactive,inactive,inactive,inactive,inactive,Activity [21]: inactive; Activity [22]: inactive; Activity [23]: Active; Activity [24]: inactive; inhibition of growth at 500 ppm [25]: 39%; inhibition of growth at 500 ppm [26]: 52.5%
c1ccc2[nH]c(CSc3nnc(-c4ccncc4)s3)nc2c1,inactive,inactive,inactive,inactive,inactive,inactive,inactive,inactive,inactive,inactive,inactive,inactive,inactive,inactive,inactive,inactive,inactive,inactive,inactive,inactive,Activity [21]: inactive; Activity [22]: inactive; Activity [23]: Active; Activity [24]: inactive; inhibition of growth at 500 ppm [25]: 21.3%; inhibition of growth at 500 ppm [26]: 54.5%
Cc1ccc2[nH]c(CSc3nnc(-c4ccc(Cl)cc4)o3)nc2c1,inactive,inactive,inactive,inactive,inactive,inactive,inactive,inactive,inactive,inactive,inactive,inactive,inactive,inactive,inactive,inactive,inactive,inactive,inactive,inactive,Activity [21]: inactive; Activity [22]: inactive; Activity [23]: Active; Activity [24]: inactive; inhibition of growth at 500 ppm [25]: 100%; inhibition of growth at 500 ppm [26]: 100%
Clc1cccc(-c2nnc(SCc3nc4ccccc4[nH]3)s2)c1,inactive,inactive,inactive,inactive,inactive,inactive,inactive,inactive,inactive,inactive,inactive,inactive,inactive,inactive,inactive,inactive,inactive,inactive,inactive,inactive,Activity [21]: inactive; Activity [22]: inactive; Activity [23]: Active; Activity [24]: inactive; inhibition of growth at 500 ppm [25]: 89.5%; inhibition of growth at 500 ppm [26]: 91.2%
c1ccc2[nH]c(CSc3nnc(-c4ccncc4)o3)nc2c1,inactive,inactive,inactive,inactive,inactive,inactive,inactive,inactive,inactive,inactive,inactive,inactive,inactive,inactive,inactive,inactive,inactive,inactive,inactive,inactive,Activity [21]: inactive; Activity [22]: inactive; Activity [23]: Active; Activity [24]: inactive; inhibition of growth at 500 ppm [25]: 32%; inhibition of growth at 500 ppm [26]: 49.8%
